High-throughput results as filed in PubChem BioAssay.
A selection: hits, their analogues and other compounds. The true share with any hit is near 2.6%.
SENP8 block-1 – SENP8 protease inhibition | AID 2540 | purified SENP8, Z-RLRGG-aminoluciferin cleavage, luminescence | inhibition, % at 10 µM | 330,000 tested, 1.2% active; in the data active = inhibition above about 50%
Target sequence (Q96LD8 whole entry, looked up): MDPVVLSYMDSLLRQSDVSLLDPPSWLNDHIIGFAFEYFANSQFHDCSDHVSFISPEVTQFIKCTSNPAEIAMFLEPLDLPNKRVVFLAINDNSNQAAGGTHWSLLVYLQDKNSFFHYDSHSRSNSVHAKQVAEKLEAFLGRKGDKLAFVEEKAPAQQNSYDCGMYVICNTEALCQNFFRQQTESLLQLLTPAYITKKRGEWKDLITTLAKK
SENP8 block-2 – SENP8 (human) protease inhibition; inhibition, % at 20 µM; Q96LD8; recombinant SENP8, Nedd8 substrate fluorescence; 360,000 tested, 0.64% active; in the data active = inhibition mostly above about 40%, no sharp cut-off; inactive = mostly below about 27%
SENP1 FRET inh – blocks the human SENP1 SUMO protease catalytic domain; recombinant SENP1 catalytic domain, CyPet-SUMO1-YPet FRET cleavage; inhibition, % at 10 µM; 360,000 tested, 0.21% active;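 active = inhibition at least 30% at 10 µM, raw YFP signal under a set limit, fluorescence ratio 0.5 to 1.5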;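 also: 0% = enzyme with DMSO and 100% = no enzyme wells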
Target sequence (Q9P0U3 419-644 limits assumed): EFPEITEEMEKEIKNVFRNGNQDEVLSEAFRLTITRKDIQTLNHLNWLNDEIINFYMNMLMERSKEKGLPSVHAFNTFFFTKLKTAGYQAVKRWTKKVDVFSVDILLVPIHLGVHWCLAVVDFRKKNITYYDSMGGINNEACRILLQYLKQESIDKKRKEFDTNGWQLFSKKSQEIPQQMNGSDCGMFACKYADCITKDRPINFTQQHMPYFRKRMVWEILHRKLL
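Material: hSENP1 catalytic domain, recombinant; medium: Tris pH 8 with BME, BSA, NP40 and catalase; compound: single concentration of 10 µM compound, 0.5% DMSO final; technique: FRET read of cyan and yellow fluorescence; timing: 50 min enzyme reaction, room temperature, light-protected; reagent: SFCypet-SUMO1-SFYpet substrate at 25 nM; control set: no-enzyme low, enzyme-DMSO high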
SENP7 inh – SENP7 protease inhibition | inhibition, % at 5 µM | recombinant SENP7, Z-RLRGG-aminoluciferin luminescence, 40 min | 330,000 tested, 1.5% active | AID 434973;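 active = inhibition above about 50% at the single test dose, limit read from the data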;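 also: plate controls were DMSO with enzyme for no effect and no enzyme buffer wells for full effect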
Platelet DG rel – platelet dense granule release activity | human platelet-rich plasma, SFLLRN dense granule ATP release, luminescence | inhibition, %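 (compounds screened at 7.5 µM in platelet-rich plasma)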 | 300,000 tested, 0.22% active | AID 1663;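 active = mean replicate score, as percent of positive control, at or above 50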
SENP6 block – SENP6 protease inhibition; inhibition, % at 10 µM; 330,000 tested, 1.8% active; AID 2599; Q9GZR1; Recombinant SENP6 catalytic domain, aminoluciferin luminescence;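 active = inhibition above about 50% at the single tested dose, limit read from the data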;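 also: plate controls were DMSO wells with enzyme for no effect and DMSO wells lacking enzyme for full effect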
Numbers without * were called inactive; / = not tested or not shown.

SMILES	SENP8 block-1	SENP8 block-2	SENP1 FRET inh	SENP7 inh	Platelet DG rel	SENP6 block
CCOc1ccc(-c2nnc(-c3cccs3)o2)cc1OCC	-7	-301	0	-12	-2	-33
CN1C(=O)C(C)(C)c2cc(S(=O)(=O)N3CCN(c4ccc(F)cc4)CC3)ccc21	-5	11	2	1	3	4
CC(=O)NC(c1ccc(C)cc1)c1cc([N+](=O)[O-])c2cccnc2c1O (centres undefined)	6	42*	-2	8	-8	17
Oc1ccc(C=Nc2ccc3ncccc3c2)c(O)c1	89*	/	/	25	-27	84*
Cc1nc2ccccc2c(=O)n1/N=C/c1ccc(O)c(O)c1O	5	69*	2	9	6	19
CCN(C(=S)Nc1cc(S(=O)(=O)N2CCOCC2)ccc1Cl)c1cccc2ccccc12	58*	-388	-13	39	3	77*
CC(=O)C1CCC2C(CCC3=CC(=O)CCC32)C1 (centres undefined)	/	-3	-1	/	/	/
CCCC(=O)NC1=C(Cl)C(=O)c2ccccc2C1=O	/	35	1	/	/	/
O=[N+]([O-])c1ccc(N=Nc2ccc(O)c3ccccc23)cc1	/	45*	-17	/	/	/
COc1cc(OC)c(C2CC(=O)N3CN(C)CSC3=C2C#N)cc1OC (centres undefined)	0	79*	-30	4	-1	-4
COc1ccc(-c2ncncc2-c2csc(C)n2)c(O)c1OC	-4	27	1	-11	-2	-12
CN(C)c1ccc(Cc2ccc(N(C)C)cc2)cc1	/	30*	3	/	/	/
Cc1ccc(S(=O)(=O)NCC(=O)OCC(=O)N2N=C(c3ccc(Cl)cc3)CC2c2ccco2)cc1C (centres undefined)	-11	28	-7	-9	1	-11
COc1ccc(NC(=O)/C(Cl)=C(/Cl)S(=O)Cc2ccccc2)cn1 (centres undefined)	-12	18	4	-6	57*	-17
Cc1cc(Cl)ccc1NC(=O)c1ccc2c(c1)OCO2	-10	19	-2	-5	-1	-8
CN1CCSc2ccc(C(=O)NCc3ccccc3F)cc21	-10	-449	-10	0	73*	6
CCc1c(C)sc(NC(NC(C)=O)(C(=O)OC)C(F)(F)F)c1C#N (centres undefined)	-7	6	2	-8	12	-28
Nc1cc(C(=O)O)c(N)c2c1C(=O)c1ccccc1C2=O	23	51*	8	11	2	59*
Oc1ccc(N=Cc2ccc(O)c(O)c2)cc1	23	62*	-1	8	-4	39
CC(C)(C)c1nnc2sc(SCCN3C(=O)c4ccccc4C3=O)nn2c1=O	1	20	0	6	-4	-9
COc1ccc(-n2c(C)cc(/C=C(\C#N)C(=O)NCc3ccco3)c2C)cc1	3	6	0	1	-25	-12
O=C(CC[C@H]1O[C@@H](n2ccc(=O)[nH]c2=O)[C@H](O)[C@@H]1O)N[C@H](Cc1ccccc1)C(=O)NCc1ccc2c(c1)OCO2	/	21	3	/	/	/
Cc1cc(C)n2[nH]c(=O)c(N=Nc3cccc(C(F)(F)F)c3)c2n1	-9	53*	2	-5	0	-14
COCCNC(=O)CCCn1c(=O)c2cc(OC)c(OC)cc2n(CC(=O)Nc2ccccc2OC)c1=O	0	-49	1	4	21	-4
Cc1nonc1C(=O)N/N=C/c1cccc(O)c1	87*	14	1	92*	57*	84*
SMILES	SENP8 block-1	SENP8 block-2	SENP1 FRET inh	SENP7 inh	Platelet DG rel	SENP6 block
Cc1ccc(-n2nnnc2SCC(=O)N2CCc3ccccc3C2)cc1	14	41*	-3	10	11	12
Cc1cc(/C(N)=N/OC(=O)c2cccc(Cl)c2)no1	13	36	1	13	8	31
COc1ccc(/C=C\c2nc(=O)c3ccccc3o2)cc1	66*	-126	-4	63*	12	72*
O=S(=O)(Nc1nc2ccccc2nc1N1CCc2ccccc2C1)c1ccc(Cl)cc1	0	-235	-11	58*	11	37
O=S1(=O)CCN(Cc2csc(-c3cccs3)n2)CC1	11	-37	-1	46	52*	25
COc1ccccc1NC(=O)Nc1ccc(C(=O)N2CCCCC2)cc1	91*	11	0	97*	92*	96*
CC(=O)N(C1=C(N2CCOCC2)C(=O)c2ccccc2C1=O)c1ccc(C(=O)O)cc1	19	18	0	34	-4	18
CC(C)C[C@H]1CNC(=O)C(=O)N1C[C@H]1CCCN1C[C@H](CC(C)C)N1C[C@H](Cc2ccccc2)N(CC2CCCCC2)C(=O)C1=O	/	14	1	/	/	/
CC1CCCCN1Cc1nc2c(c(=O)n(C)c(=O)n2C)n1CCCc1ccccc1 (centres undefined)	1	9	-1	6	56*	-15
COc1ccc([C@H]2[C@@H]3C=CCC[C@@]3(C)C(=O)N2Cc2ccccc2)cc1Cl	-2	-1	2	4	-3	-9
O=[N+]([O-])c1ccc(-c2nc(=S)c3c(o2)CCCC3)cc1	-8	8	3	0	6	0
CN1CCN(c2ccc(Cl)cc2NC(=O)C2COc3ccccc3O2)CC1 (centres undefined)	-1	1	1	2	-5	-16
CCc1ccc(NC(=O)/C(C#N)=C/c2cc3ccc(C)cc3nc2N2CCOCC2)cc1	2	-118	30	-4	-2	13
Cc1ccccc1NC(C)C(=O)N/N=C/c1ccccc1OCc1cccc(Br)c1 (centres undefined)	-10	18	4	-4	1	-15
CC1=NC(=O)C(N=Nc2ccccc2C(=O)O)N1c1ccccc1 (centres undefined)	-2	48*	6	4	7	-7
COc1ccc(-c2nnn(CC(=O)NCc3ccccc3)n2)cc1OC	-8	9	0	6	3	-5
CC1CCCC(C)N1CCCNC(=O)Cn1ncc2c3ccccc3n(C)c2c1=O (centres undefined)	0	-104	-55	5	-12	10
CC(C)(C)c1ccc(C(=O)NC(=S)NNC(=O)c2cccs2)cc1	/	18	2	/	52*	/
COc1cccc(NC(=O)/C=C/c2ccc([N+](=O)[O-])cc2)c1	51*	11	-6	38	15	75*
Cc1ccc(Cc2nc(-c3cccnc3)no2)cc1	-4	4	1	-1	2	-18
Cc1ccc(-c2ccc(/C=N/NC(=O)c3ccccc3O)o2)cc1	27	/	/	54*	-3	58*
COC(=O)C1=C(C)N(CCCC(=O)O)C(=O)NC1c1cccc2ccccc12 (centres undefined)	11	7	-1	-4	-1	-6
COc1cc(/C=N/NC(N)=O)ccc1OCC(=O)Nc1ccc(C)c(C)c1	-6	12	4	3	56*	-13
CCC(=O)Nc1ccc(NC(=S)NC(=O)c2cc3ccccc3o2)cc1	4	14	-1	3	36	-6
CC(C)NC(=O)c1ccc2nc([C@@H]3O[C@H](CO)[C@H](O)[C@H](O)[C@H]3O)[nH]c2c1	/	14	-1	/	/	/
COc1ccc2nc(N3C(=O)/C(=C/c4ccc(Cl)cc4)NC3=S)sc2c1	/	10	33*	/	/	/
